In the library only some 1.9% were active in any assay of this set; here they are far more common.
Hck-Nef inh: blocks Nef-activated human Hck kinase. Recombinant Hck-YEEI plus Nef, Z-Lyte FRET kinase assay. inhibition, % at 20 µM. hit rate 0.68% among 220,000. AID 463187;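 active = Hck-Nef kinase inhibition above about 50%, limit read from the data; inactive = inhibition below that limit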;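 note: 0% = DMSO with Hck plus Nef and 100% = Hck alone without Nef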
Target sequence (P08631 whole entry, looked up): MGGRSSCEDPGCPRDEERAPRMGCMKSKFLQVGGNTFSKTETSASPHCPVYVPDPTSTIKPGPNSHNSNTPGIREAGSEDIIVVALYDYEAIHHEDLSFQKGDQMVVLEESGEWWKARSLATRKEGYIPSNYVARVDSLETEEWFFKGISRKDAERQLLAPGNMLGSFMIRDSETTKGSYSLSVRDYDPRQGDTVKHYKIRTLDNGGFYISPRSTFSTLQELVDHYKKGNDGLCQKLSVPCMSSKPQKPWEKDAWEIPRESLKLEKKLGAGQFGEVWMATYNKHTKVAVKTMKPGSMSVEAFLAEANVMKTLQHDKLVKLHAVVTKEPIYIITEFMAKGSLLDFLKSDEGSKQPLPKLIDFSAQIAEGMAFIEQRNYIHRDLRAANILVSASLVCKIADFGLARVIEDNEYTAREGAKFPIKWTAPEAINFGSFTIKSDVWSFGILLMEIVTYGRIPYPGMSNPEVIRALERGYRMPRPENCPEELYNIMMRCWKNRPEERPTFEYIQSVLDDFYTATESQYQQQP
Runt-SMMHC FRET: inhibitors of human RUNX1 Runt domain binding to CBFb-SMMHC | Q01196+Q13951 | Cerulean-Runt/Venus-CBFb-SMMHC FRET ratio 530/480, 1 h | inhibition, % at 20 µM | hit rate 0.74% among 220,000;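 active = mean inhibition across duplicate retests at 20 µM reaching about 50%, limit read from the data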;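 note: 0% = DMSO wells and 100% = wells with excess untagged CBFb-SMMHC; inhibitors lower the FRET ratio by blocking Runt binding to CBFb-SMMHC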
Runt-CBFb FRET: Runt domain-CBFb interaction inhibition | Cerulean-Runt/Venus-CBFb FRET ratio 530/480, 1 h | inhibition, % at 20 µM | hit rate 0.46% among 220,000;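 active = inhibition over about 50% at 20 µM in the single-dose screen, limit read from the data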;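 note: 0% = DMSO wells and 100% = excess unlabeled CBFb competitor control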
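Assay system: Cerulean-Runt domain fusion protein, energy donor; Signal: fluorescence energy transfer, 422 nm excitation, 530/480 nm emission; Timing: 1 h compound exposure, room temperature; Control set: unlabeled CBFb; Medium: Tris buffer pH 7.5 with salts and BSA; Compound: single test concentration of 20 µM, 1% DMSO final; Probe or stimulus: Venus-CBFb 100 nM.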
RanGTP-Imp inh: disruptors of Ran-importin-beta complex formation – biochemical, FRET, CFP-Ran, YFP-importin-beta, homogeneous, primary screen. cell-free CFP-Ran/YFP-importin-beta FRET ratio. inhibition, % (concentration not given with the values). hit rate 1.1% among 300,000. AID 2216;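 active = more than half of the replicate wells show a fall in the fluorescence ratio signal beyond about 16%, limit read from the data, passing the limit was not always enough; inconclusive = exactly half of the replicate wells pass the set limit; inactive = fewer than half of replicates pass the limit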;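 note: 0% = DMSO wells and 100% = Ran loaded with GDP instead of GTP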
TbHK1 inh: T. brucei hexokinase 1 inhibition. AID 1430. hit rate 0.11% among 220,000. inhibition, % at 10 µM. recombinant TbHK1, G6PDH-coupled NADH A340;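 active = inhibition of 50% or more in the single-dose primary screen; inactive = inhibition below 50%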
YIC FRET counter: counter-screen: alters YIC FRET probe signal | AID 435026 | Purified YIC probe, intramolecular FRET ratio YFP/CFP | shares compounds with RanGTP-Imp inh | hit rate 40% among 1,000 | IC50, µM;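 active = fitted half-maximal inhibitory concentration no more than tenfold above the top dose tested; inconclusive = flat fit with 30 to 70% activity, or poor fit; inactive = half-maximal concentration beyond tenfold above the top dose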
Starred values were filed as active, the others as inactive; ? = inconclusive; . = no result given.

SMILES | Hck-Nef inh | Runt-SMMHC FRET | Runt-CBFb FRET | RanGTP-Imp inh | TbHK1 inh | YIC FRET counter
CCN(C(=O)c1ccc(Cl)cc1[N+](=O)[O-])c1ccccc1C | 24 | 2 | 0 | 19* | 3 | >50
COc1ccc(CCNc2oc(-c3ccco3)nc2C#N)cc1 | 0 | 0 | -2 | 26* | -11 | >50
CC(C)C(NC(=O)c1ccc(F)cc1)C(=O)NCC1CCCO1 (centres undefined) | 13 | -4 | 2 | -2 | -7 | .
CCCSc1nc(C)c2cc(C)cc(C)c2n1 | -1 | -2 | 2 | -4 | -3 | .
Oc1cccc(Nc2c3ccccc3nc3ccccc23)c1 | . | . | . | 50* | . | >50
Cc1ccc(OCC(=O)N2CCCCCC2)c(C)c1 | 1 | 3 | -1 | 17* | -1 | >50
c1ccc2sc(NC3=NCN(CCN4CCOCC4)CN3)nc2c1 | 23 | 1 | -2 | 28* | 4 | >50
Cc1cc(C)c(C(=O)CC(=O)c2ccccc2Cl)c(O)c1 | . | . | . | 0 | . | .
N#Cc1c(-c2ccncc2)c2c([nH]c1=S)CCCC2 | 2 | 9 | 10 | 3 | 5 | .
COC(=O)[C@]1(CC(C)C)N[C@H](c2ccc(-c3ccc(Cl)c(Cl)c3)cc2)[C@@H]2C(=O)N(C)C(=O)[C@@H]21 | . | . | . | -1 | . | .
CN(CCOc1ccccc1)C(=S)Nc1ccc(OC(F)F)cc1 | . | . | . | 4 | . | .
O=C(c1cccc(-c2ccccc2)c1)N1CC[C@@H](N2CCC(O)CC2)[C@H](O)C1 | . | . | . | 25* | . | >50
NC(=O)c1ccc(F)cc1 | 0 | . | . | 17* | 0 | >50
O=C(NC1CCCCCC1)C(=S)NCCc1ccccc1 | 28 | -3 | 20 | 25* | 1 | >50
COc1ccc(CCn2c(C)nc3ccccc3c2=O)cc1OC | 21 | -1 | 2 | 23* | -3 | >50
Cc1cccn2c(=O)c(/C=C(\C#N)C(N)=O)c(Oc3ccccc3)nc12 | 16 | 119* | 11 | 25* | -21 | 1.6*
O=C(CSc1nc2[nH]ncc2c(=O)[nH]1)Nc1ccccc1 | 14 | 0 | 0 | -2 | -5 | .
COc1cc(C2N3CC4(C)CN2CC(C)(C3)C4)ccc1O (centres undefined) | -1 | 6 | 2 | 0 | -41 | .
COc1cccc2cc(C(=O)NCC3CCCO3)c(=O)oc12 (centres undefined) | 5 | -2 | 0 | -3 | -7 | .
Cc1ncc([N+](=O)[O-])n1CCOC(=O)NC(NCc1ccccc1Cl)C(Cl)(Cl)Cl (centres undefined) | 1 | 1 | -1 | 2 | -11 | .
O=C(O)c1c2c(nc3ccccc13)/C(=C/c1ccc(OC(F)F)cc1)CCC2 | . | . | . | 31* | . | >50
Cc1cccc(NS(=O)(=O)c2ccc(C(=O)N3CCCCCC3)cc2)c1C | . | . | . | 17* | . | >50
COc1ccccc1Nc1c2ccccc2nc2ccccc12 | . | . | . | 27* | . | >50
CSc1nsc2nc(=O)c(/C=C3\C=Nc4ccccc43)c(N)n12 | 0 | 51* | 14 | 26* | -3 | 28*
CCn1c(SCC(=O)OC(C)C)nnc1-c1ccccc1OC | 6 | -1 | -2 | -3 | 4 | .
SMILES | Hck-Nef inh | Runt-SMMHC FRET | Runt-CBFb FRET | RanGTP-Imp inh | TbHK1 inh | YIC FRET counter
CCC1CCC(C(=O)NC(C(=O)NCCN2CCOCC2)C(C)C)CC1 (centres undefined) | . | . | . | 4 | . | .
Cc1cccc(N2CCN(C(=O)C3CC(=O)N(C4CCCC4)C3)CC2)c1C (centres undefined) | . | . | . | -5 | . | .
Clc1ccccc1-c1ncc2ccccn12 | 2 | 10 | 1 | 1 | -11 | .
O=C(NC1CC(=O)N(c2ccc(Cl)cc2)C1)C1CC1 (centres undefined) | . | . | . | 0 | . | .
CSc1ccc(/C=C(/Sc2nnc(-c3ccccc3)o2)C(=O)O)cc1 | 23 | -6 | -1 | 25* | -9 | 41*
CN1CCc2c(sc(NC(=O)c3ccc(S(=O)(=O)N4CCOCC4)cc3)c2C(N)=O)C1 | -1 | 2 | 1 | 19* | -18 | 46*
N#C/C(=C/c1ccc(O)c(O)c1)C(=O)NCc1ccc(Cl)cc1 | . | . | . | 7 | . | .
Cn1c(=O)n(C)c2cc(/C=N/NC(=O)c3ccncc3)ccc21 | 25 | -1 | 0 | 1 | -37 | .
C=CCn1c(C)c(C(C)=O)c(N2CCN(C(c3ccccc3)c3ccccc3)CC2)nc1=S | 0 | -1 | 1 | 30* | -4 | >50
c1cncc(Nc2c3ccccc3nc3ccccc23)c1 | . | . | . | 34* | . | >50
Cc1cc(C(=O)O)ccc1-c1ccc(/C=C2\NC(=O)N(Cc3ccccc3Cl)C2=O)o1 | 37 | 68* | 24 | 22* | 6 | 0.91*
COc1ccc(-c2nc3ccc(C(=O)NCCCN4CCOCC4)cc3nc2-c2ccc(OC)cc2)cc1 | . | . | . | 21* | . | 22*
CCCCNC(=O)Nc1nnc(C(C)(C)C)s1 | -12 | 0 | -1 | -1 | -5 | .
C[C@H](CO)N1C[C@H](C)[C@@H](CN(C)S(=O)(=O)c2cccs2)Oc2ccc(NC(=O)Cc3ccccc3)cc2CC1=O | . | . | . | . | . | >50
O=C(NC1=NCCS1)c1cc(-c2cccnc2)nc2ccccc12 | 13 | -1 | -5 | 15* | -18 | >50
O=C(NCc1ccccc1)/C(=C\c1ccc(O)cc1)NC(=O)c1ccco1 | . | . | . | -3 | . | .
Cc1cc(C)c2c(n1)nn1c(NCCCN(C)C)cc(C)nc21 | 33 | 64* | 22 | 30* | -13 | 27*
C=CCNC(=O)c1nc2ccccc2s1 | 11 | -6 | 0 | 3 | -2 | .
O=C(CN1CCOc2ccccc21)NCc1ccco1 | 2 | -1 | 4 | ? | -4 | .
Cc1nc(C2CC(=O)OC23CCCCC3)cs1 (centres undefined) | 1 | 3 | -2 | -4 | -8 | .
CCCc1cc(=O)oc2c(CN3CCN(C)CC3)c(O)c(Cl)cc12 | . | 101* | 123* | 50* | . | 31*
O=C1CCCN2N=C(SCC(=O)N3N=C(c4ccc(Br)cc4)CC3c3ccc(F)cc3)SC2=N1 (centres undefined) | 21 | -2 | 0 | 20* | -6 | >50
C/C(=C\C(=O)C(F)(F)F)Nc1ccc(C(F)(F)F)cc1 | 1 | 3 | 0 | 20* | 0 | >50
CCN1C(=O)/C(=C2\Sc3ccccc3N2CC)OC1=S | 7 | 12 | -6 | 21* | -4 | 36*
Cc1cc2c(c(=O)n1CC1CCCO1)C(c1ccco1)C(C#N)=C(N)O2 (centres undefined) | -1 | 39 | 112* | 23* | -6 | 14*
Cc1ccc(S(=O)(=O)Nc2ccc3c(c2)ncn3C(C)(C)C)cc1 | 4 | 1 | -2 | 3 | 2 | .
Cc1ccc(Cl)cc1N1C(=O)CC(Sc2ncccn2)C1=O (centres undefined) | . | . | . | 16* | . | >50
COc1ccc2cc(C(c3nnnn3C(C)(C)C)N3CCc4ccccc4C3)c(=O)[nH]c2c1 (centres undefined) | 7 | -34 | -18 | . | -28 | .

Screens (PubChem BioAssay)
